Experimental data published in ChEMBL document CHEMBL1629713, “Discovery of benzoylisoindolines as a novel class of potent, selective and orally active GlyT1 inhibitors” (Bioorg Med Chem Lett, 2010).
In brackets after ≈: the same amount, converted by molar mass.

Experiments:
[1] = target: T1, Sodium- and chloride-dependent glycine transporter 1 (Homo sapiens, UniProt P48067); assay: Inhibition of human GlyT1
T1 sequence (P48067 whole entry): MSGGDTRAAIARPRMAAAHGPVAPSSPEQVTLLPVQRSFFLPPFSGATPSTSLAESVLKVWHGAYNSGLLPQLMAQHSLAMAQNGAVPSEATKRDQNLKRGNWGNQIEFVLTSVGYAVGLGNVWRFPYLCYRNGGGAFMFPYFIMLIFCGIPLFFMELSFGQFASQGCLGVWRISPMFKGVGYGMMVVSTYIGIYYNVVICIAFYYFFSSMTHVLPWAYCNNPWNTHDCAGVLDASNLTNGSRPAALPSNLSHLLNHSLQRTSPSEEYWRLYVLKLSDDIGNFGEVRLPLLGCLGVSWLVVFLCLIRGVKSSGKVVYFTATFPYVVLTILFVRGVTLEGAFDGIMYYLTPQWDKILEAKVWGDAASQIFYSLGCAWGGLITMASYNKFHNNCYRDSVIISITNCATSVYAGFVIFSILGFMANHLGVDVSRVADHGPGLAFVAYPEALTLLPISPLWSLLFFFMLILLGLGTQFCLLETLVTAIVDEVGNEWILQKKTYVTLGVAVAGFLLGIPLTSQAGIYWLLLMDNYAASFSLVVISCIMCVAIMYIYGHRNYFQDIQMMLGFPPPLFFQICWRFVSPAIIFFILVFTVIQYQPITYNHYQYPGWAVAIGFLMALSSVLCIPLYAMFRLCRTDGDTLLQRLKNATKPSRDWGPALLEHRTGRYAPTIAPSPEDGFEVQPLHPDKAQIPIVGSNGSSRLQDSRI
How it was run: (§1)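 [3H]-glycine uptake inhibition in cells transfected with human GlyT1 or human GlyT2 cDNA. EC50 values averaged from at least two independent experiments.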

[2] = Intrinsic clearance in mouse liver microsomes assessed per mg of protein; type: ADME, Microsome
Cytochrome P450 2C9 = Cytochrome P450 2C9 (Homo sapiens, UniProt P11712); assay: Inhibition of CYP2C9; type: ADME
Cytochrome P450 2C9, sequence (P11712 whole entry): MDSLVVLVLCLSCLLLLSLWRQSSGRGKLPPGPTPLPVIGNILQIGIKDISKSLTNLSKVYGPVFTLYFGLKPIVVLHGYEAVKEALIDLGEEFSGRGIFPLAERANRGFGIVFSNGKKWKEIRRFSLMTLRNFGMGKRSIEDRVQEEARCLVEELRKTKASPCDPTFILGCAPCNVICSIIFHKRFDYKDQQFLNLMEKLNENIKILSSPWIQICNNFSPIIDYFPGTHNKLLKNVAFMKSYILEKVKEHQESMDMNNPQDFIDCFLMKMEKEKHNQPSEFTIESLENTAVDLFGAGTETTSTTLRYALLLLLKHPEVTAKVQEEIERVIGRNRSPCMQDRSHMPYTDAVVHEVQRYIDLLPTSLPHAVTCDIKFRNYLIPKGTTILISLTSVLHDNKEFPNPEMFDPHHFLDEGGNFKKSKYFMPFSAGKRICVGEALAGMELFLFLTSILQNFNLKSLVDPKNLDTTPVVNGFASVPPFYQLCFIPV

Cytochrome P450 3A4 = Cytochrome P450 3A4 (Homo sapiens, UniProt P08684); assay: Inhibition of CYP3A4; type: ADME
Cytochrome P450 3A4, sequence (P08684 whole entry): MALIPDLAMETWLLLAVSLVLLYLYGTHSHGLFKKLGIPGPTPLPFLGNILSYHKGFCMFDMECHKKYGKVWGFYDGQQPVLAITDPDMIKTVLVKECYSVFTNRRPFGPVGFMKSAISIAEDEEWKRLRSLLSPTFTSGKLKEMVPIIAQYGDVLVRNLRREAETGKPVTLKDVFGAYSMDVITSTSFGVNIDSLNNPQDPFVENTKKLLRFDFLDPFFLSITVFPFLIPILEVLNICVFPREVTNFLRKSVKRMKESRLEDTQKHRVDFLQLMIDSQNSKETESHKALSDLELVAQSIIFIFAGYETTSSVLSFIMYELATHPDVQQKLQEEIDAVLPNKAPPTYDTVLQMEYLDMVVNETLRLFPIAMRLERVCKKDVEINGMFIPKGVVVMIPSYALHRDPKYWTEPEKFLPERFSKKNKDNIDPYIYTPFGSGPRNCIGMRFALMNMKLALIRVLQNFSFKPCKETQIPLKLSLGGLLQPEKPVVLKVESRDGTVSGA

Cytochrome P450 2D6 = Cytochrome P450 2D6 (Homo sapiens, UniProt P10635); assay: Inhibition of CYP2D6; type: ADME
Cytochrome P450 2D6, sequence (P10635 whole entry): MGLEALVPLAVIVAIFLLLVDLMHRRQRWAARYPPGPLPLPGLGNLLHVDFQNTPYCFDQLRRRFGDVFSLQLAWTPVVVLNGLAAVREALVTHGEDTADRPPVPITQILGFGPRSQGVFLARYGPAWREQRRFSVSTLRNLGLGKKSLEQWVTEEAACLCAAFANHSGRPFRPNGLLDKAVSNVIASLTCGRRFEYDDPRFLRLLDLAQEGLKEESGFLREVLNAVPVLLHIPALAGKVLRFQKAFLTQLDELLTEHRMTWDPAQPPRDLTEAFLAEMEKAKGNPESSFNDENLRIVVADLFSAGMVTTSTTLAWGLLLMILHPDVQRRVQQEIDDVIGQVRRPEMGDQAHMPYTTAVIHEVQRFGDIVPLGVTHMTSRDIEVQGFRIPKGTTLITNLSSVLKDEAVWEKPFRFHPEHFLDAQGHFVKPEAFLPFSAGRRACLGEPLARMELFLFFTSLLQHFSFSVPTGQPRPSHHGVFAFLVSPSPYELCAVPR

[3] = Aqueous solubility of the compound by lyophilisate solubility assay; type: physicochemical; details: buffer
How it was run: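 LYSA: compound in DMSO solution lyophilized, then dissolved in 0.05 M phosphate buffer pH 6.5, stirred 1 h and shaken 2 h; solubility in µg/ml.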

Mus musculus = assay: Antipsychotic activity in po dosed mouse assessed as inhibition of L-687414-induced hyperlocomotion after 60 mins; type: functional; details: 1 h, read-out: ID50 (the source's name)
How it was run: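 Mice given compound orally, n = 8 per group; hyperlocomotion induced by L-687,414. Horizontal activity counts recorded over a 60-min period and reported as group means. ID50 (mg/kg) derived from dose-dependent inhibition of the L-687,414-induced response.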

[4] = Permeability of the compound by PAMPA; type: ADME; details: read-out: permeability
How it was run: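 PAMPA: permeation constant Pe (10^-6 cm/s) measured through artificial membranes.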

[5] = target: T2, Sodium- and chloride-dependent glycine transporter 2 (Homo sapiens, UniProt Q9Y345); assay: Inhibition of human GlyT2; how it was run: as §1
T2 sequence (Q9Y345 whole entry): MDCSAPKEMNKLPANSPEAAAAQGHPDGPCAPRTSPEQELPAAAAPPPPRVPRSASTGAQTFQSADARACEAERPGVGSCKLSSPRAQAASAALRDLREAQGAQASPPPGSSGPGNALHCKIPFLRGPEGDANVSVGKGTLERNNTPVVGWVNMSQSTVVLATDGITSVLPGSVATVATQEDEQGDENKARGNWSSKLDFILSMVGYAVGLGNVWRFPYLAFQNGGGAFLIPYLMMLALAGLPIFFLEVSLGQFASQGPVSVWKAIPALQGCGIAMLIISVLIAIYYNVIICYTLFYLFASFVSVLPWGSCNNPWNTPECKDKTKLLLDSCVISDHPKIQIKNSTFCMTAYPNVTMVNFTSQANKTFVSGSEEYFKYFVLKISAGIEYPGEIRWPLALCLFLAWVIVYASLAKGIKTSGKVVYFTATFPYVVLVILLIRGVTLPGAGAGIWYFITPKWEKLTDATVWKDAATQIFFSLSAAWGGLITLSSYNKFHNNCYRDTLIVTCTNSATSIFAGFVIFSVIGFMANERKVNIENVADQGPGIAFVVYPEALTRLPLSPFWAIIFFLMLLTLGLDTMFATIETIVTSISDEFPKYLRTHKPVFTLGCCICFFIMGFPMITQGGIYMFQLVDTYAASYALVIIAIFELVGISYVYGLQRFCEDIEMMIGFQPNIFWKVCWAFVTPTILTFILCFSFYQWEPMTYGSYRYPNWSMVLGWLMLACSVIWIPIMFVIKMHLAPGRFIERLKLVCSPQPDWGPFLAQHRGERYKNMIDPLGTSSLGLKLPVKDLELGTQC

[6] = Intrinsic clearance in human liver microsomes assessed per mg of protein; type: ADME, Microsome
Homo sapiens = organism: Homo sapiens; assay: Selectivity ratio of EC50 for human GlyT2 to EC50 for human GlyT1
How it was run: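 Ratio of the two EC50s from a [³H]-glycine uptake inhibition assay run in cells transfected with human GlyT1 cDNA or human GlyT2 cDNA. Each EC50 is the average of at least two independent experiments.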

[7] = Drug level in rat plasma at 10 mg/kg after 3 hrs; type: ADME, organism-based; parameters: dose 10 mg/kg
How it was run: (§2)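 Rats dosed 10 mg/kg po, n = 6. Striatal extracellular fluid sampled for glycine over 3 h, expressed as maximal fold increase and fold increase at 3 h. Animals sacrificed at 3 h; plasma and brain drug levels measured at 3 h post dose.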

[8] = Ratio of drug level in brain to plasma in rat at 5.7 mg/kg, po; type: ADME, organism-based; parameters: dose 5.7 mg/kg, route oral; details: read-out: BPR
Rattus norvegicus [9] = assay: […] in rat striatum assessed as increase of glycine at 10 mg/kg, po after 3 hrs relative to basal level; type: functional; how it was run: as §2
[10] = Clearance in rat at 1.7 mg/kg, iv; type: ADME, organism-based; parameters: dose 1.7 mg/kg, route intravenous; details: in vivo
How it was run: (§3)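 Single-dose rat PK with iv doses of 1.7, 2.0 or 2.2 mg/kg and po doses of 2, 5.7 or 6.8 mg/kg. CL, Vss, oral bioavailability, terminal half-life and brain/plasma ratio determined; values averaged from two independent experiments.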

hERG (KCNH2) = hERG (KCNH2) (Homo sapiens, UniProt Q12809); assay: Inhibition of human ERG at 10 uM by patch clamp assay
hERG (KCNH2), sequence (Q12809 whole entry): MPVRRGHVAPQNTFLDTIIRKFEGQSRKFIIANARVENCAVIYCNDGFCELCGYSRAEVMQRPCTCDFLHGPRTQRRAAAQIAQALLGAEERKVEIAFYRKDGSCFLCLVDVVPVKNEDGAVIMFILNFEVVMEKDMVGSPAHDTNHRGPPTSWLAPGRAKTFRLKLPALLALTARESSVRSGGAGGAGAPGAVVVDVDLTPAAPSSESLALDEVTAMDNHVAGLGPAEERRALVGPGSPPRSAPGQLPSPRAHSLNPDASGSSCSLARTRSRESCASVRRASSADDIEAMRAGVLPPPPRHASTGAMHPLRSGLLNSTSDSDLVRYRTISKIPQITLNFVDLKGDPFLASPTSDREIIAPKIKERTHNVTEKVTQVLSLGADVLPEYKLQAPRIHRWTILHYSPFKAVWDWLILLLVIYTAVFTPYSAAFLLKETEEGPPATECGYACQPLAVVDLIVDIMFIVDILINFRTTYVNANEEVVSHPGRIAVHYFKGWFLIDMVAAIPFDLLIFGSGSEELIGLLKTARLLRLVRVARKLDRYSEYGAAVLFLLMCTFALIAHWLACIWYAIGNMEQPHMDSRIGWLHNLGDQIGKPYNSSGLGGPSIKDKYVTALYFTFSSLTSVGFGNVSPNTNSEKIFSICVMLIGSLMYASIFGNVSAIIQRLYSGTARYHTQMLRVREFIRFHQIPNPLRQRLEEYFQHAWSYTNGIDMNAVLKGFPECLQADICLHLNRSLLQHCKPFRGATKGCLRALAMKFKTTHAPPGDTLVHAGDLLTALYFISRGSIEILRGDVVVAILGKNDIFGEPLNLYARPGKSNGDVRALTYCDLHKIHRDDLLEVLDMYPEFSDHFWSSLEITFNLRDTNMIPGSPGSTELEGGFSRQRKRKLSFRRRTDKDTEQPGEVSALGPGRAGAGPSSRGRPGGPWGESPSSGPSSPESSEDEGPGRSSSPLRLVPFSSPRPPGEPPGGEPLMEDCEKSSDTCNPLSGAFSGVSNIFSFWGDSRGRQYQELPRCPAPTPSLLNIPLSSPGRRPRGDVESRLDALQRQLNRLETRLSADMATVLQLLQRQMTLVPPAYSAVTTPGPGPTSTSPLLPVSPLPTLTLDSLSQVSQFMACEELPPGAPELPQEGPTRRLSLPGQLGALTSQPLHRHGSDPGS
How it was run: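 hERG block measured by patch clamp at 10 µM; values averaged from at least two independent experiments.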

[11] = Terminal half life in rat at 5.7 mg/kg, po; type: ADME, organism-based; parameters: dose 5.7 mg/kg, route oral; details: in vivo, read-out: beta t1/2 (converted); how it was run: as §3
[12] = Oral bioavailability in rat at 5.7 mg/kg; type: ADME, organism-based; details: in vivo; how it was run: as §3
Rattus norvegicus [13] = assay: […] in rat striatum assessed as increase of glycine level at 10 mg/kg, po relative to basal level; type: functional; how it was run: as §2
[14] = Intrinsic clearance in rat liver microsomes assessed per mg of protein; type: ADME, Microsome
How it was run: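 Intrinsic clearance measured in rat liver microsomes, expressed as µL/min/mg protein.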

[15] = target: T2, Sodium- and chloride-dependent glycine transporter 2; assay: Inhibition of human GlyT2 expressed in CHO cells assessed as inhibition of [3H]glycine uptake by liquid scintillation counting; type: cell-based; how it was run: as §1
[16] = Volume of distribution at steady state in rat at 1.7 mg/kg, iv; type: ADME, organism-based; parameters: dose 1.7 mg/kg, route intravenous; details: in vivo, read-out: Vdss; how it was run: as §3
[17] = target: T1, Sodium- and chloride-dependent glycine transporter 1; assay: Inhibition of human GlyT1 expressed in CHO cells assessed as inhibition of [3H]glycine uptake by liquid scintillation counting; type: cell-based; how it was run: as §1
[18] = Drug level in rat brain at 10 mg/kg after 3 hrs; type: ADME, organism-based; parameters: dose 10 mg/kg; details: read-out: Drug uptake; how it was run: as §2
[19] = Terminal half life in rat at 2 mg/kg, po; type: ADME, organism-based; parameters: dose 2 mg/kg, route oral; details: in vivo, read-out: beta t1/2 (converted); how it was run: as §3
[20] = Volume of distribution at steady state in rat at 2 mg/kg, iv; type: ADME, organism-based; parameters: dose 2 mg/kg, route intravenous; details: in vivo, read-out: Vdss; how it was run: as §3
[21] = Oral bioavailability in rat at 2 mg/kg; type: ADME, organism-based; details: in vivo; how it was run: as §3
[22] = Clearance in rat at 2 mg/kg, iv; type: ADME, organism-based; parameters: dose 2 mg/kg, route intravenous; details: in vivo; how it was run: as §3
[23] = Ratio of drug level in brain to plasma in rat at 2 mg/kg, po; type: ADME, organism-based; parameters: dose 2 mg/kg, route oral; details: read-out: BPR
[24] = Clearance in rat at 2.2 mg/kg, iv; type: ADME, organism-based; parameters: dose 2.2 mg/kg, route intravenous; details: in vivo; how it was run: as §3
[25] = Ratio of drug level in brain to plasma in rat at 6.8 mg/kg, po; type: ADME, organism-based; parameters: dose 6.8 mg/kg, route oral; details: read-out: BPR
[26] = Oral bioavailability in rat at 6.8 mg/kg; type: ADME, organism-based; details: in vivo; how it was run: as §3
[27] = Terminal half life in rat at 6.8 mg/kg, po; type: ADME, organism-based; parameters: dose 6.8 mg/kg, route oral; details: in vivo, read-out: beta t1/2 (converted); how it was run: as §3
[28] = Volume of distribution at steady state in rat at 2.2 mg/kg, iv; type: ADME, organism-based; parameters: dose 2.2 mg/kg, route intravenous; details: in vivo, read-out: Vdss; how it was run: as §3

SMILES | solubility [3] | ED50 (Mus musculus) | Papp [4] | concentration at 3 h [7] | fold change (FC) (Rattus norvegicus [9]) | inhibition at 10 µM (hERG (KCNH2)) | fold change (FC) (Rattus norvegicus [13]) | microsomal CLint [14] | EC50 [15] | EC50 [17] | concentration at 3 h [18] | also measured
C[C@H](Oc1ccc(S(C)(=O)=O)cc1C(=O)N1Cc2ccc(Cl)cc2C1)C(F)(F)F | < 1 µg/mL | 20 mg/kg | 4.4 ×10⁻⁶ cm/s | – | – | – | – | – | – | – | – | EC50 [1]: 0.135 µM; microsomal CLint [2]: 23.3 µL/min/mg; IC50 (Cytochrome P450 2C9): > 38 µM; IC50 (Cytochrome P450 3A4): > 38 µM; IC50 (Cytochrome P450 2D6): > 38 µM; EC50 [5]: 30 µM; microsomal CLint [6]: 2.4 µL/min/mg; Ratio EC50 (Homo sapiens): > 200
CC(C)Oc1ccc(S(C)(=O)=O)cc1C(=O)N1Cc2ccc(C3CCOCC3)cc2C1 | 191 µg/mL (≈ 431 µM) | 0.5 mg/kg | 4.2 ×10⁻⁶ cm/s | 279 ng/mL | 1.5 | 10% | 1.9 | 18.9 µL/min/mg | > 30 µM | 0.028 µM | 159 ng/mL | Kp [8]: 0.6; clearance [10]: 22 mL/min/kg; half-life [11]: 1.6 h; bioavailability [12]: 40%; Vd [16]: 2 L/kg
C[C@H](Oc1ccc(S(C)(=O)=O)cc1C(=O)N1Cc2cc(C(F)(F)F)cnc2C1)C(F)(F)F | 280 µg/mL (≈ 580 µM) | 0.4 mg/kg | 5 ×10⁻⁶ cm/s | 2500 ng/mL | 1.8 | 12% | 1.8 | 1.9 µL/min/mg | > 30 µM | 0.05 µM | 500 ng/mL | half-life [19]: 6 h; Vd [20]: 1.4 L/kg; bioavailability [21]: 55%; clearance [22]: 1.7 mL/min/kg; Kp [23]: 0.2
C[C@H](Oc1ccc(S(C)(=O)=O)cc1C(=O)N1Cc2ccc(C3CCOCC3)cc2C1)C(F)(F)F | 76 µg/mL (≈ 153 µM) | 0.5 mg/kg | 3.3 ×10⁻⁶ cm/s | 480 ng/mL | 2 | 23% | 2.1 | 13.9 µL/min/mg | > 30 µM | 0.014 µM | 274 ng/mL | clearance [24]: 21 mL/min/kg; Kp [25]: 0.6; bioavailability [26]: 65%; half-life [27]: 3.2 h; Vd [28]: 3.7 L/kg
